ERp5 block – inhibitors of ERp5-driven insulin aggregation, primary screen, biochemical, turbidity, absorbance 650 nm, single point | 90 min | inhibition, % at 9.99 µM | 350,000 compounds, 0.05% hits;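 active = mean replicate inhibition above about 25%, with every replicate also reaching it, limit read from the data, passing the limit was not always enough; inconclusive = only one of those two criteria met; inactive = neither criterion met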
Target sequence (Q15084 whole entry, looked up): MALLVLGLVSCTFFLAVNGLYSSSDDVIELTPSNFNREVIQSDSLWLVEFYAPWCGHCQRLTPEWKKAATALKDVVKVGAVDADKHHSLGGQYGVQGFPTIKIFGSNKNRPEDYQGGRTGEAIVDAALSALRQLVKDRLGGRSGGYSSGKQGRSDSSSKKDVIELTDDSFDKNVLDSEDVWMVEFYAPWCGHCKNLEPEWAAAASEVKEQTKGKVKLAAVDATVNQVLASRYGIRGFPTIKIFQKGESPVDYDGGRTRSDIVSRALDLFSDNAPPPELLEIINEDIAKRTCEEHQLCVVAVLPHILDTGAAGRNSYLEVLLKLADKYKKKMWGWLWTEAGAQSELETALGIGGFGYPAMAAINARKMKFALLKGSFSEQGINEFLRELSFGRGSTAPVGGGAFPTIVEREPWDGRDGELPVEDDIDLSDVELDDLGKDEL
Tb MetRS inh – T. brucei MetRS inhibitors, primary screen, biochemical, luminescence | methionyl-tRNA synthetase (Trypanosoma brucei brucei) | inhibition, % at 11.9 µM | AID 624268, 2012 | purified T. brucei MetRS, ATP depletion, Kinase-Glo luminescence | 360,000 compounds, 0.4% hits;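 active = inhibition above a per-plate cutoff of the control wells' mean inhibition plus 3 SD, cut at about 5.5% in these data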
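Test system: purified T. brucei MetRS enzyme. Also added: ATP, methionine and E. coli bulk tRNA substrates. Compound: 11.9 µM single point. Schedule: 15 min enzyme-compound preincubation, 2 h reaction, 10 min detection, 25 °C. Signal: luciferase luminescence of residual ATP, Kinase-Glo. Evaluation: percent inhibition versus plate control medians. Controls: DMSO wells, low control.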
PDI inh – inhibitors of human PDI, primary screen, biochemical, turbidity, single point, plate reader | Protein disulfide-isomerase (Homo sapiens), P07237 | 350,000 compounds, 0.052% hits | PDI insulin aggregation turbidity, A650, 90 min | inhibition, % at 10 µM;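 active = mean inhibition across replicates of 30% or more, whatever share of single replicates reach that level; inconclusive = mean inhibition below 30% while every single replicate reaches 30%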
Tb MetRS conf – T. brucei MetRS inhibitors, confirmation, biochemical, luminescence; shares compounds with Tb MetRS inh; T. brucei MetRS enzyme, luminescence (ATP depletion); inhibition, % at 11.9 µM; 1,400 compounds, 93% hits; AID 624412, 2012; in the data active = inhibition above about 7%
Jurkat cytotox – Jurkat T cell cytotoxicity, cytotoxicity control for T. brucei MetRS inhibitor project, luminescence, high throughput; shares compounds with Tb MetRS inh; 1,400 compounds, 12% hits; Jurkat cells viability, ATP luminescence; inhibition, % at 8.3 µM; in the data active = inhibition above about 15%
TbMetRS FP orth – T. brucei MetRS inhibitors, orthogonal assay for T. brucei MetRS inhibitor project, biochemical, fluorescence polarization. shares compounds with Tb MetRS inh. purified T. brucei MetRS. inhibition, % at 11.9 µM. 1,400 compounds, 44% hits; in the data active = inhibition above about 17%
Large screens that a line does not name were inactive (follow-up assays come after a bar, where shown). Sampled rows, rich in hits. Any-hit rate of the full collection: about 0.4%.

S=c1nc(COc2ccccc2)[nH]c2ccccc12	none
Cn1nc(C(F)(F)F)c(-c2ccc(F)cc2)c1NC(=O)c1ccco1	none
O=C(CSc1nc2ccc(Cl)cc2[nH]1)NCCc1ccc(Cl)cc1	Tb MetRS inh 62.5 | Tb MetRS conf 72.1 | Jurkat cytotox inactive | TbMetRS FP orth 41.0
NC(Cc1ccc(Cl)cc1)c1csc(NC(=O)Nc2ccccc2)n1 (configuration not stated)	Tb MetRS inh 60.6 | Tb MetRS conf 86.9 | Jurkat cytotox inactive | TbMetRS FP orth 85.3
COc1cc(NC(C)=O)c2ncccc2c1[N+](=O)[O-]	Tb MetRS inh 11.5 | Tb MetRS conf 22.7 | Jurkat cytotox inactive | TbMetRS FP orth inactive
C[C@@H]1CN([C@@H](C)CO)C(=O)c2cccc(NC(=O)C3CC3)c2O[C@H]1CN(C)C(=O)Nc1ccc(C(F)(F)F)cc1	none (no result: Tb MetRS inh, PDI inh)
C[C@H](CO)N1C[C@H](C)[C@H](CN(C)C(=O)NC2CCCCC2)Oc2c(NC(=O)C3CCCCC3)cccc2C1=O	none (no result: Tb MetRS inh, PDI inh)
Cc1ccc(Cn2nnnc2CN2CCC(c3nc4ccc(Cl)cc4[nH]3)CC2)cc1	Tb MetRS inh 21 (no result: ERp5 block) | Tb MetRS conf 36 | Jurkat cytotox 43 | TbMetRS FP orth inactive
COc1ccc(S(=O)(=O)N(C)C[C@@H]2OCCCC[C@H](C)Oc3ccc(NS(=O)(=O)c4c(C)noc4C)cc3C(=O)N([C@H](C)CO)C[C@@H]2C)cc1	none (no result: Tb MetRS inh, PDI inh)
Clc1ccccc1N1CCN(Cc2c[nH]c3ccccc23)CC1	none (no result: ERp5 block)
NC(Cc1ccc(C(F)(F)F)cc1)c1csc(NC(=O)Nc2ccccc2)n1 (configuration not stated)	Tb MetRS inh 76.9 | Tb MetRS conf 96.2 | Jurkat cytotox inactive | TbMetRS FP orth 90.5
Cc1ccc(OCCCC(=O)Nc2nc3ccccc3[nH]2)cc1	none
O=C(CSc1nc(-c2ccccc2)cc(=O)[nH]1)NCc1ccc2c(c1)OCO2	none (no result: ERp5 block)
CC(=O)Nc1cccc(CCc2nc3ccccc3[nH]2)c1	none
C(=C/c1nccc2c1[nH]c1ccccc12)/c1ccc2c(c1)OCO2	Tb MetRS inh 5.9 | Tb MetRS conf inactive | Jurkat cytotox 42 | TbMetRS FP orth 91
OC(COc1ccc(Br)cc1)Cn1ccnc1 (configuration not stated)	none
NS(=O)(=O)c1ccc(CCNC(=O)CCCn2c(=O)[nH]c3ccc(Br)cc3c2=O)cc1	Tb MetRS inh 14 | Tb MetRS conf 22 | Jurkat cytotox inactive | TbMetRS FP orth inactive
O=C(C[C@H]1CC[C@H](NC(=O)c2ccccc2)[C@@H](CO)O1)NCCc1ccncc1	none (no result: Tb MetRS inh, PDI inh)
COc1ccc(CC(=O)OCC(=O)NCc2ccc(Cl)cc2)cc1	none
O=C(C[C@H]1CC[C@H]2[C@@H](COC[C@H](O)CN2Cc2cc(F)ccc2F)O1)NCc1ccc(Cl)cc1	none (no result: Tb MetRS inh, PDI inh)
COc1ccc(S(=O)(=O)Nc2ccc3c(c2)CC(=O)N([C@@H](C)CO)C[C@@H](C)[C@@H](CN(C)C(=O)Nc2ccc4c(c2)OCO4)O3)cc1	none (no result: Tb MetRS inh, PDI inh)
O=C(NNC(=O)c1cc(-c2ccncc2)nc2ccccc12)c1ccccc1F	none
CCCNC(=O)[C@@H]1[C@@H](CO)[C@@H]2Cn3c(ccc(-c4cccnc4)c3=O)[C@@H]2N1Cc1cocn1	none (no result: Tb MetRS inh, PDI inh)
COc1cc(NC(C)=O)c2ncccc2c1NC(C)=O	none
CC1OC(OCC2OC(Oc3c(-c4ccc(O)cc4)oc4cc(O)cc(O)c4c3=O)C(O)C(O)C2O)C(O)C(O)C1O (configuration not stated)	none (no result: PDI inh)
O=S(=O)(Nc1ncccn1)c1ccc(NC(=S)Nc2ccc(Cl)cc2)cc1	none
C[C@@H]1CN([C@H](C)CO)C(=O)CCCn2cc(nn2)CO[C@H]1CN(C)Cc1ccc(C(F)(F)F)cc1	none (no result: Tb MetRS inh, PDI inh)
COc1ccc(NC(=O)CSc2nnc(NC(=O)c3ccc(S(=O)(=O)N4CCOCC4)cc3)s2)cc1	none (no result: ERp5 block)
N#Cc1nc(COc2ccc(Br)cc2)oc1NCCCn1ccnc1	Tb MetRS inh 30 (no result: ERp5 block) | Tb MetRS conf 53 | Jurkat cytotox inactive | TbMetRS FP orth 31
COc1ccc(S(=O)(=O)/N=C2\C=C(Nc3ccc(O)cc3)C(=O)c3ccccc32)cc1	none
C=CCNc1ncnc2c1ncn2[C@H]1CN(Cc2ccccc2)C[C@@H](CO)O1	none
CCCNC(=O)[C@H]1[C@H](CO)[C@H]2Cn3c(ccc(-c4ccc(F)cc4)c3=O)[C@H]2N1CCC	none (no result: Tb MetRS inh, PDI inh)
COc1cccc(S(=O)(=O)Nc2ccc3c(c2)[C@@H]2C[C@H](CC(=O)NCc4cccc(F)c4)O[C@H](CO)[C@@H]2O3)c1	none (no result: Tb MetRS inh, PDI inh)
CCCC#Cc1ccc2c(c1)O[C@@H](CN(C)C(C)=O)[C@@H](C)CN([C@@H](C)CO)S2(=O)=O	none (no result: Tb MetRS inh, PDI inh)
CCCN(C)C[C@H]1OCCCC[C@@H](C)Oc2ccc(NC(=O)Nc3ccc(OC)cc3)cc2C(=O)N([C@@H](C)CO)C[C@H]1C	none (no result: Tb MetRS inh, PDI inh)
COc1ccc(COC(=O)CCNC(=O)c2ccc(Cl)cc2)cc1	Tb MetRS inh 7.0 | Tb MetRS conf 28.4 | Jurkat cytotox inactive | TbMetRS FP orth inactive
O=C(CCc1nc2ccccc2[nH]1)N1CCN(C(=O)c2ccco2)CC1	none (no result: PDI inh)
Cc1ccc(C2CC2C(=O)NNC(=S)Nc2cccc(C)c2)cc1 (configuration not stated)	none (no result: ERp5 block)
CCCCCCCCCC1NC(C(=O)O)Cc2c1[nH]c1ccccc21 (configuration not stated)	Tb MetRS inh 70.3 | Tb MetRS conf 93.0 | Jurkat cytotox inactive | TbMetRS FP orth 73.6
CC(C)CC1NC(=O)N(CCCCN2C(=O)c3ccccc3C2=O)C1=O (configuration not stated)	Tb MetRS inh 8.8 | Tb MetRS conf inactive | Jurkat cytotox inactive | TbMetRS FP orth inactive
C[C@@H]1CN([C@H](C)CO)C(=O)Cc2cc(NS(=O)(=O)c3cn(C)cn3)ccc2O[C@H]1CN(C)C(=O)Nc1ccccc1	none (no result: Tb MetRS inh, PDI inh)
O=C(Nc1cccc(C(=O)O)c1)/C(=C\C=C\c1ccccc1)NC(=O)c1ccccc1	none
CCCCN(C)Cc1c(C)[nH]c2ccc(C)cc2c1=O	Tb MetRS inh 10 (no result: ERp5 block) | Tb MetRS conf 21 | Jurkat cytotox inactive | TbMetRS FP orth inactive
Cc1ccc(-c2ccc(C3[C@H]4CNC[C@@H]3N4C(=O)NC(C)C)cc2)cc1 (some centres not stated)	none (no result: Tb MetRS inh, PDI inh)
O=c1c2cc(Cl)ccc2[nH]c(=S)n1Cc1ccco1	Tb MetRS inh 8.1 (no result: ERp5 block) | Tb MetRS conf 13 | Jurkat cytotox inactive | TbMetRS FP orth inactive
O=C(NNC(=S)Nc1ccc(F)cc1)C1CC1c1ccc(Cl)cc1 (configuration not stated)	Tb MetRS inh 48.0 | Tb MetRS conf 66.3 | Jurkat cytotox inactive | TbMetRS FP orth 41.2
Cc1cc(NS(=O)(=O)c2ccc(NC(=O)CSc3nc4ncc(Cl)cc4[nH]3)cc2)nc(C)n1	ERp5 block inconclusive
CCCCN1C[C@H](c2ccc(OC)cc2)[C@@H](CC(=O)Nc2ccc(Br)cc2)C1=O	Tb MetRS inh 45 | Tb MetRS conf 68 | Jurkat cytotox inactive | TbMetRS FP orth 34
C[C@@H]1CN([C@@H](C)CO)C(=O)c2cc(NS(=O)(=O)c3cn(C)cn3)ccc2O[C@@H]1CN(C)S(=O)(=O)c1ccc(Cl)cc1	none (no result: Tb MetRS inh, PDI inh)
CCn1c(COc2ccc(C)cc2)nnc1SCc1nc2ccccc2[nH]1	Tb MetRS inh 15.3 (no result: ERp5 block) | Tb MetRS conf 19.8 | Jurkat cytotox inactive | TbMetRS FP orth inactive

Screening results (PubChem BioAssay)
